Data on 14 molecules can be found in ChEMBL document CHEMBL1124238, “Methotrexate analogues. 32. Chain extension, alpha-carboxyl deletion, and gamma-carboxyl replacement by sulfonate and phosphonate: effect on enzyme binding and cell-growth inhibition” (J Med Chem, 1988).

For assay [1], the system named is Folylpolyglutamate synthase (Mus musculus). Kind of assay: Inhibition of Folyl-polyglutamate synthase from mouse liver. Details: concentration or dose not given beside the values. Conditions: concentration not given here.
The next assay concerns the target T1, Dihydrofolate reductase (Mus musculus, UniProt P00375).
T1 sequence (P00375 whole entry): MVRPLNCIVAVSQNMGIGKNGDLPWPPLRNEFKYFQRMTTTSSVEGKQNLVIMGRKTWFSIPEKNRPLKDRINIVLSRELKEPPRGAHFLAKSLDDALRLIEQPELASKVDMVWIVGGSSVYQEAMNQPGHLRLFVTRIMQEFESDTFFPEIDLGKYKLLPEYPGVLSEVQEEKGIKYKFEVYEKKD
Description: Inhibition of dihydrofolate reductase (DHFR) in mouse L1210 leukemia cells. It counts as cell-based.

For a further assay, the species on record is Mus musculus. Description: (§1) Inhibition of Folyl-polyglutamate synthase from mouse liver. Conditions: concentration not given here. The method in brief: (§2)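 Partially purified mouse liver enzyme, run at 37 °C for 1 h in Tris buffer pH 8.6 with 20 mM α-thioglycerol. The mixture held 1 mM [3H]-L-glutamic acid, 500 μM folic acid and 500 μM inhibitor. Activity is expressed as percent of untreated control. Ki,s comes from a slope replot of double-reciprocal 1/V versus 1/S plots, and was not determined where inhibition was below 30%.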

Assay [2] can be described thus: as §1. The method, boiled down: as §2
The subject of assay [3] is L1210. Description: Inhibition of cell growth against cultured L1210 leukemia cells in mouse. It counts as functional, cell-based.
A further assay concerns L1210 ( R81). Kind of assay: (§3) Inhibition of cell growth against highly MTX- and AMT-resistant mutant L1210/R81. It counts as functional, cell-based. Conditions: Mus musculus.
Assay [4] concerns L1210. The description is as §3. Conditions: Mus musculus. It counts as functional, cell-based.

As usually defined, the inhibition is the percentage by which the read-out fell short of the control. With `CN(Cc1cnc2nc(N)nc(N)c2n1)c1ccc(C(=O)NCCCP(=O)(O)O)cc1`, in assay [1], the inhibition was determined as 16%.
On the same count and under the same terms, as for `CN(Cc1cnc2nc(N)nc(N)c2n1)c1ccc(C(=O)NC(CCS(=O)(=O)O)C(=O)O)cc1` (stereo not given), the figure is 59%.
Molecule `CN(Cc1cnc2nc(N)nc(N)c2n1)c1ccc(C(=O)NCS(=O)(=O)O)cc1` came in with an inhibition in assay [1] of 19%.
Usually IC50 stands for the concentration that gives 50% inhibition. Broadly, the Ki is a measure of affinity in units of concentration, obtained from inhibition or displacement. `Nc1nc(N)c2nc(CNc3ccc(C(=O)NC(CCP(=O)(O)O)C(=O)O)cc3)cnc2n1` (stereo not given): the IC50 on Dihydrofolate reductase was found to be 63 nM; in the assay with L1210 [3], 67 nM; in the assay on L1210 ( R81) it was 240000 nM. This molecule had an inhibition in the assay filed under Mus musculus of 100%. In addition, the Ki in assay [2] was 8400 nM.
Consider `Nc1nc(N)c2nc(CNc3ccc(C(=O)NC(CP(=O)(O)O)C(=O)O)cc3)cnc2n1` (stereo not given), for which the IC50 on Dihydrofolate reductase stood at 550 nM; with L1210 [3], 250 nM; with L1210 [4] it was 390000 nM. In the assay filed under Mus musculus, this molecule gave an inhibition of 22%. In assay [2], this molecule showed a Ki of 900000 nM.
As to `Nc1nc(N)c2nc(CNc3ccc(C(=O)NC(CCS(=O)(=O)O)C(=O)O)cc3)cnc2n1` (stereo not given), the inhibition in assay [1] came out at 77%.
Same read-out and setting: as for `CN(Cc1cnc2nc(N)nc(N)c2n1)c1ccc(C(=O)NCCCS(=O)(=O)O)cc1`, the figure is 18%; as for `CN(Cc1cnc2nc(N)nc(N)c2n1)c1ccc(C(=O)NCCCCS(=O)(=O)O)cc1`, 26%; as for `CCOP(=O)(O)CCCNC(=O)c1ccc(N(C)Cc2cnc3nc(N)nc(N)c3n2)cc1`, 9%.
Turning to `Nc1nc(N)c2nc(CNc3ccc(C(=O)NC(CCCCP(=O)(O)O)C(=O)O)cc3)cnc2n1` (stereo not given), the IC50 against Dihydrofolate reductase was 67 nM; in the assay on L1210 [3], 130 nM; with L1210 ( R81), above 280000 nM. The molecule further showed an inhibition in the assay filed under Mus musculus of 44%. The Ki in assay [2] was found to be 155000 nM.
With `CN(Cc1cnc2nc(N)nc(N)c2n1)c1ccc(C(=O)NC(CCP(=O)(O)O)C(=O)O)cc1` (stereo not given), the inhibition in assay [1] stood at 53%.
Regarding `Nc1nc(N)c2nc(CNc3ccc(C(=O)NC(CCCP(=O)(O)O)C(=O)O)cc3)cnc2n1` (stereo not given), the IC50 against Dihydrofolate reductase is 83 nM; in the assay with L1210 [3], 120 nM; in the assay on L1210 ( R81), above 460000 nM. For the same molecule, the inhibition in the assay listed under Mus musculus came to 52%. In addition, in assay [2], affinity was put at a Ki of 124000 nM.
`CN(Cc1cnc2nc(N)nc(N)c2n1)c1ccc(C(=O)NCCP(=O)(O)O)cc1` came in with an inhibition in assay [1] of 22%.
For the molecule `CN(Cc1cnc2nc(N)nc(N)c2n1)c1ccc(C(=O)NCCS(=O)(=O)O)cc1`, the inhibition in assay [1] was found to be 22%.
